An excerpt weighted towards active compounds, which were near 3.3% of everything screened.
sPLA2-III inh – human group III sPLA2 inhibitors, primary screen, biochemical, QFRET, BODIPY PC-A2 liposome substrate | Group 3 secretory phospholipase A2 (Homo sapiens), Q9NZ20 | QFRET BODIPY PC-A2 liposome hydrolysis, fluorescence | inhibition, % at 12.2 µM | hit rate 0.56% among 370,000 | AID 743126, 2013;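 active = inhibition above mean plus 3 SD of compounds lying within the high and low control bounds, cut at about 19% in these data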;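 also: 0% = median of test compound wells and 100% = no enzyme DMSO wells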
Target sequence (Q9NZ20 whole entry, looked up): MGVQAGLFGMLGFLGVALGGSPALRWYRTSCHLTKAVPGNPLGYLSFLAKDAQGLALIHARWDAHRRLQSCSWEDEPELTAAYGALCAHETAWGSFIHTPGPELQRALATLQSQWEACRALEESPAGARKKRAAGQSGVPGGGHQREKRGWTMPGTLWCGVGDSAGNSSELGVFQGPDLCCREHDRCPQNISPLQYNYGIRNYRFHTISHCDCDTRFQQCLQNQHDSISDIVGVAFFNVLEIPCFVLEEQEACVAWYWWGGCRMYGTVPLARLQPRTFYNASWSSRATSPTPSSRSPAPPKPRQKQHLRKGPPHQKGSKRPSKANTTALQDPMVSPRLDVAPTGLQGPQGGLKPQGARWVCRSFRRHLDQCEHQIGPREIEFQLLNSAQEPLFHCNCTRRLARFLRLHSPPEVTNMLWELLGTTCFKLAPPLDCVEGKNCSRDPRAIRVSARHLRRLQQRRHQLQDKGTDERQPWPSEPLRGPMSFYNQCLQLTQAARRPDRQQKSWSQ
Arrestin-AP2 inh – inhibitors of beta-arrestin/AP2 binding, primary screen, biochemical, GPCR trafficking, flow cytometry; beta-arrestin 1 C-terminal peptide binding to AP2 beta2-adaptin appendage (human); FITC-arrestin peptide / GST-AP2 beads; AP2 beta2 appendage carries R879A mutation; inhibition, % at 10 µM; hit rate 0.31% among 340,000; AID 504490, 2011;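 active = inhibition above a set limit, near 3 SD of compounds lacking own fluorescence, cut at about 54% in these data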;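 also: plate controls were DMSO wells for no effect and 5 µM unlabelled arrestin peptide for full effect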
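System: GST-tagged AP2 beta2-adaptin appendage (R879A) on 4 µm glutathione beads / Reagent: FITC-arrestin peptide, 50 nM / Detection: HyperCyt-sampled flow cytometry, FL1 channel, ex 488/em 535 nm / Timing: 12 min plus 1 h, RT / Buffer or medium: PBS plus Tween 20 (0.05%) and BSA (0.1%)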
PfM18AAP inh – PfM18AAP inhibitors, malaria aminopeptidase, primary screen, biochemical, QFRET, recombinant enzyme; hit rate 1.2% among 290,000; M18 aspartyl aminopeptidase (Plasmodium falciparum 3D7); AID 1822, 2009; inhibition, % at 7.35 µM; H-Glu-NHMec fluorogenic cleavage;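 active = inhibition above the campaign mean inhibition over all tested compounds plus 3 SD, cut at about 28% in these data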;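 also: 0% = plate median of test compound wells and 100% = 2 mM ZnCl2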
m5-HT2A agonist – mouse Htr2a agonists via beta-arrestin recruitment, primary screen, cell-based, luminescence; 5-hydroxytryptamine receptor 2A (Mus musculus), P35363; CHO-K1 mHTR2A beta-arrestin complementation; percent of 30 µM serotonin response; activation, % at 7.6 µM; hit rate 0.66% among 360,000;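 active = activation above a run cutoff, the mean activation of all tested compounds plus 3 SD, cut at about 14% in these data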;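 also: 0% = plate median of compound wells and 100% = 30 µM serotonin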
CendR NRP1 mod – modulators of CendR peptide binding to NRP-1, primary screen, biochemical, fluorescence polarization, uHTS; Neuropilin-1 (Homo sapiens), O14786; FAM-RPARPAR peptide binding to NRP-1; inhibition, % at 25 µM; hit rate 0.85% among 360,000; AID 602438, 2012;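 active = inhibition or corrected inhibition above about 18%, plus a signal ratio from 0.5 to 1.5, limit read from the data, passing the limit was not always enough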
Hep lipid drop – inhibitors of hepatocyte lipid droplet formation, primary screen, imaging, high-throughput imaging, BODIPY stain; AML12 mouse hepatocytes, oleate lipid droplets; inhibition, % at 6.5 µM; hit rate 0.4% among 240,000;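 active = lipid droplet intensity inhibited by at least 50%, with more than 500 cells counted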
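Material – AML12 mouse liver cells · Also added – oleate loading, 100 µM · Compound dosing – 6.5 µM single-point dosing · Times – overnight treatment with compound plus oleate · Measured by – fluorescence imaging, 20x objective, two fields per well · Read-out – percent inhibition of filter-corrected integrated lipid droplet intensity per well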
Arr AP2 CP1 – inhibitors of arrestin peptide binding to AP2, confirmation, biochemical, cherry pick 1, flow cytometry beads. GST-AP2 beads, FITC arrestin peptide binding; GST-fused beta2-adaptin appendage, R879A mutant. hit rate 2% among 1,300. inhibition, % at 10 µM. shares compounds with Arrestin-AP2 inh;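 active = inhibition above a set limit, roughly 3 SD of non-fluorescent compound noise, cut at about 38% in these data; inactive = inhibition at or below that limit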;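 also: loss of bead fluorescence from 50 nM FITC arrestin peptide bound to appendage; 0% = negative control wells and 100% = excess unlabelled arrestin peptide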
GST-FITC bead – GST-fluorescein capture on glutathione beads, confirmation, artefact control for arrestin-AP2 inhibitor project, biochemical, cherry pick 1, flow cytometry | hit rate 2% among 1,300 | inhibition, % at 10 µM | GST-fluorescein binding to GSH beads, fluorescence, counter-screen | shares compounds with Arrestin-AP2 inh | AID 588338, 2011;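 active = inhibition above 50%, about 3 SD of the inhibition seen with non-fluorescent compounds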;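 also: fluorescein maleimide labelled GST captured on 4 micron glutathione beads; higher means more loss of bead fluorescence from quenching or blocked binding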
* hit, by the source's call; . = no result shown.

SMILES	sPLA2-III inh	Arrestin-AP2 inh	PfM18AAP inh	m5-HT2A agonist	CendR NRP1 mod	Hep lipid drop	Arr AP2 CP1	GST-FITC bead
Cc1ccc2cc(CN(CC3CCCO3)C(=O)NC3CCCCC3)c(=O)[nH]c2c1C (stereo not given)	-6.6	12.3	-10.4	-5.0	-11.1	.	-1.6	-4.5
CCn1c(=O)n(CC(=O)Nc2cccc(OC)c2)c(=O)c2ccccc21	-6.5	-0.3	-8.3	5.7	-5.8	2.3	-2.5	-5.9
COc1ccc(-c2cn(CCC(=O)O)c(-c3ccc(Cl)nc3)n2)cc1	1.2	11.4	.	-4.0	1.9	.	.	.
CCN(CC)CCN(Cc1cc2cc3c(cc2[nH]c1=O)OCCO3)C(=O)NC1CCCCC1	5.0	4.8	25.9	8.1	-7.3	4.8	7.8	-7.9
CCn1c(=O)n(CC(=O)Nc2cc(OC)c(OC)c(OC)c2)c(=O)c2ccccc21	-0.5	14.0	-0.7	-3.3	3.9	-13.7	-13.1	-4.0
Cc1cccc2cc(CN(Cc3ccco3)C(=O)NC3CCCCC3)c(=O)[nH]c12	-3.0	26.9	-5.9	-4.1	-2.1	-9.3	5.7	-2.3
CC(C)(C)c1cc(C(=O)Nc2cccnc2)cc(C(=O)Nc2cccnc2)c1	-4.4	61.0*	3.5	1.1	11.4	.	4.4	-0.3
CC(=O)Nc1cccc(-c2csc(N)n2)c1	-0.5	54.9*	9.9	2.7	7.1	-0.2	2.2	-0.8
CCc1ccccc1NC(=O)CNC(=O)c1cn(Cc2ccccc2)nc1-c1cccnc1	-4.0	64.4*	.	3.9	-2.8	.	-4.1	3.0
Nc1[nH]c2cc(C(F)(F)F)ccc2c1C(=O)N1CCN(CCc2ccccc2)CC1	-17.5	.	.	.	.	.	.	.
CN(C(=O)c1cccc(NC(=O)Cc2ccc(NC(=O)C3CCN(C(=O)CCc4ccccc4)CC3)cc2)c1)C1CCCC1	-41.2	.	.	.	.	.	.	.
O=C(c1ccc2ncsc2c1)N1CCN(c2ccc(O)cc2)CC1	-4.7	64.8*	10.9	-5.3	-1.6	.	-8.7	-12.0
O=C(C1CCCN1S(=O)(=O)c1cccc([N+](=O)[O-])c1)N1CCN(c2ccccc2)CC1 (stereo not given)	-1.3	.	.	.	.	.	.	.
Cc1cc(NC(=O)c2cnn3c(C(F)(F)F)cc(-c4ccc(Br)cc4)nc23)no1	4.5	5.7	-4.3	-0.1	-0.7	21.1	-6.2	-6.5
Cc1ccc2c(c1)N(CCCC(=O)N(C)Cc1ccc(F)cc1)C(=O)CO2	2.7	.	.	.	.	.	.	.
COc1ccc(CN(Cc2cc3cc4c(cc3[nH]c2=O)OCO4)C(=O)NC2CCCCC2)cc1	1.7	-1.4	-2.2	-2.3	9.4	1.1	3.3	-5.3
CCc1ccc(CN(C)C(=O)c2cc(S(=O)(=O)N3CCOCC3)ccc2N2CCCC2)cc1	7.3	-3.7	.	4.1	-2.6	.	-15.1	-4.2
O=S(=O)(NCc1ccc2c(c1)OCO2)c1ccc(Cl)s1	-17.5	105.3*	2.4	-7.8	-6.9	-1.7	6.7	-4.2
COc1ccc(-n2c(COc3ccccc3)nnc2SCC(=O)Nc2ccc(OCc3ccccc3)cc2)cc1	4.2	.	.	.	.	.	.	.
C[C@H](CO)N1C[C@H](C)[C@@H](CN(C)C(=O)Nc2cccc(F)c2)OCc2cn(nn2)CCCC1=O	5.8	.	.	.	.	.	.	.
CCCNC(=O)C(Cc1ccccc1)NC(=O)c1ccc(-c2ccccc2)cc1 (stereo not given)	4.1	34.7	.	0.0	11.8	.	.	.
Cc1cccc2cc(CN(CC3CCCO3)C(=O)NC3CCCCC3)c(=O)[nH]c12 (stereo not given)	2.7	-6.5	3.9	0.3	-18.3	.	0.3	-3.8
O=C(c1ccc(-n2cncn2)c([N+](=O)[O-])c1)N1CCN(S(=O)(=O)c2ccccc2F)CC1	6.3	-0.7	.	-2.5	8.1	.	.	.
COc1ccc(S(=O)(=O)c2ccc(OCC3CO3)cc2)cc1 (stereo not given)	-5.9	64.2*	1.2	0.6	5.3	-1.0	12.0	-2.4
CN1C2CCC1CC(NC(=O)c1ccc(Cl)cc1)C2 (stereo not given)	12.7	5.0	-13.9	1.9	-8.7	6.4	.	.
SMILES	sPLA2-III inh	Arrestin-AP2 inh	PfM18AAP inh	m5-HT2A agonist	CendR NRP1 mod	Hep lipid drop	Arr AP2 CP1	GST-FITC bead
CC(C)CCSc1nc2[nH]ncc2c(=O)[nH]1	-8.4	59.0*	-2.8	2.2	-0.9	1.7	4.7	5.8
Cc1nc2ccc(S(=O)(=O)NCC(=O)N3CCN(c4ccccc4)CC3)cc2s1	-2.7	25.6	-27.2	0.7	3.1	.	.	.
CCN(Cc1ccccc1)C(=O)c1cc(S(=O)(=O)N2CCOCC2)ccc1N1CCCC1	-0.1	57.2*	.	4.2	-0.2	.	-11.0	-1.9
Cc1cccc2c1N(CCCOc1ccc(C(C)(C)C)cc1)C(=O)C2=O	.	4.1	1.3	-5.3	2.4	.	.	.
O=C(OCc1ccccc1)N1C=CC2CC1c1c(Cl)cccc12 (stereo not given)	-6.2	13.9	.	3.7	5.7	.	.	.
CN(Cc1cccc(F)c1)C(=O)c1cc(S(=O)(=O)N2CCOCC2)ccc1N1CCCC1	5.8	-1.5	.	-8.1	7.5	.	-4.4	-3.6
CC/C(=N\N=C1\SC(C)C(=O)N1Cc1ccco1)c1ccccc1 (stereo not given)	-6.5	59.3*	-2.7	0.6	-1.6	-4.7	5.1	-7.3
CN(C(=O)c1cccc(NC(=O)Cc2ccc(NC(=O)C3CCN(C(=O)CCc4ccccc4)CC3)cc2)c1)C1CCC1	-18.2	2.0	.	-6.5	9.5	.	.	.

Bioassay records (PubChem BioAssay)
